Source: ChEMBL document CHEMBL1144067, “Cancer chemopreventive agents (antitumor-promoters) from Ajuga decumbens” (J Nat Prod, 1999)

Key:
Mus musculus [1] = assay: Inhibition of DMBA-induced/TPA-promoted carcinogenesis in mouse assessed as number of skin papillomas per mouse at 85 nmol administered twice weekly after 1 week of initiation for 20 weeks; type: functional
Procedure, shortened: (§1)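 Female SPF ICR mice, 6 weeks old, 15 per group, backs shaved; single topical DMBA initiation (100 μg, 390 nmol) in 0.1 mL acetone. From 1 week after, promotion with TPA 1.7 nmol twice weekly, plus 85 nmol test agent. Papilloma incidence and number per mouse monitored weekly for 20 weeks.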

Mus musculus [2] = assay: Inhibition of DMBA-induced/TPA-promoted carcinogenesis in mouse assessed as number of skin papillomas per mouse at 85 nmol administered twice weekly after 1 week of initiation for 10 weeks; type: functional; procedure, shortened: as §1
[3] = Cytotoxicity against human Raji cells assessed as cell viability at 1000 molar ratio after 48 hrs; type: cell-based; conditions: read-out: Activity
Procedure, shortened: (§2)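 Raji cells (EBV genome-carrying, Burkitt's lymphoma-derived) grown in RPMI-1640 and incubated 48 h at 37 °C with 4 mmol n-butyric acid, 32 pmol TPA (20 ng/mL) and test agent at 10–1000 mol ratio/TPA (0.32–32 nmol). Viability given as percentage of Raji cells; n = 3, ±S.D.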

[4] = Cytotoxicity against human Raji cells assessed as cell viability at 100 molar ratio after 48 hrs; type: cell-based; conditions: read-out: Activity; procedure, shortened: as §2
Raji [5] = assay: Inhibition of 12-O-tetradecanoylphorbol-13-acetate induced EBV-early antigen activation in human Raji cells at 500 molar ratio relative to control; type: cell-based; conditions: human gammaherpesvirus 4
Procedure, shortened: (§3)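 Raji cells in RPMI-1640 treated 48 h at 37 °C with n-butyric acid (4 mmol), TPA (32 pmol = 20 ng/mL) and test agent at 10, 100, 500 or 1000 mol ratio/TPA (0.32–32 nmol). EA-positive cells in smears detected by indirect immunofluorescence; induction expressed relative to TPA positive control (100%), n = 3, ±S.D.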

Raji [6] = assay: Inhibition of 12-O-tetradecanoylphorbol-13-acetate induced EBV-early antigen activation in human Raji cells at 10 molar ratio relative to control; type: cell-based; conditions: human gammaherpesvirus 4; procedure, shortened: as §3
Raji [7] = assay: Inhibition of 12-O-tetradecanoylphorbol-13-acetate induced EBV-early antigen activation in human Raji cells at 100 molar ratio relative to control; type: cell-based; conditions: human gammaherpesvirus 4; procedure, shortened: as §3
[8] = Cytotoxicity against human Raji cells assessed as cell viability at 500 molar ratio after 48 hrs; type: cell-based; conditions: read-out: Activity; procedure, shortened: as §2
Raji [9] = assay: Inhibition of 12-O-tetradecanoylphorbol-13-acetate induced EBV-early antigen activation in human Raji cells at 1000 molar ratio relative to control; type: cell-based; conditions: human gammaherpesvirus 4; procedure, shortened: as §3
[10] = Cytotoxicity against human Raji cells assessed as cell viability at 10 molar ratio after 48 hrs; type: cell-based; conditions: read-out: Activity; procedure, shortened: as §2

| Structure (SMILES) | Activity (Mus musculus [1]) | Activity (Mus musculus [2]) | viability at 48 h, 1000 molar ratio [3] [%] | viability at 48 h, 100 molar ratio [4] [%] | EBV-EA induction remaining (% of TPA control) (Raji [5]) [%] | EBV-EA activation relative to TPA control (Raji [6]) [%] | EBV-EA induction remaining (% of TPA control) (Raji [7]) [%] | viability at 48 h, 500 molar ratio [8] [%] | EBV-EA induction remaining (% of TPA control) (Raji [9]) [%] | viability at 48 h, 10 molar ratio [10] [%] |
| --- | --- | --- | --- | --- | --- | --- | --- | --- | --- | --- |
| CC1(C)[C@@H](O)CC[C@]2(C)[C@H]3C(=O)C=C4[C@@H]5C[C@@](C)(C(=O)O)CC[C@]5(C)CC[C@@]4(C)[C@]3(C)CC[C@@H]12 [ENOXOLONE] | 9 | 4 |  |  |  |  |  |  |  |  |
| C=C(C)C(C[C@@H](O)[C@@](C)(O)[C@H]1CC[C@@]2(O)C3=CC(=O)[C@@H]4C[C@@H](O)[C@@H](O)C[C@]4(C)[C@H]3CC[C@]12C)C(C)O (some centres undefined) [DECUMBESTERONE] |  |  | 70 | > 80 | 24.7 | 100 | 66 | > 80 | 0 | > 80 |
| CC1(C)C[C@H](O)C[C@@]2(C)OC(=O)C=C12 [LOLIOLIDE] |  |  | 60 | > 80 | 26.8 | 88 | 59.6 | > 80 | 5.1 | > 80 |
| CC(=O)OC[C@@]12[C@@H](OC(C)=O)C[C@@H](C)[C@](C)(C[C@H](OC(C)=O)C3=CC(=O)OC3)[C@H]1[C@H](OC(C)=O)CC[C@]21CO1 [AJUGAPANTIN A] |  |  | 70 | > 80 | 54.7 | 100 | 79.2 | > 80 | 10.6 | > 80 |
| C/C=C(/C)C(=O)O[C@@H]1CC[C@]2(CO2)[C@]2(COC(C)=O)[C@@H](OC(C)=O)C[C@@H](C)[C@](C)(C[C@H](O)C3=CC(=O)OC3)[C@@H]12 |  |  | 50 | > 80 | 55.8 | 100 | 76.3 | > 80 | 0 | > 80 |
| O=c1cc(-c2ccc(O)cc2)oc2cc(O)cc(O)c12 [APIGENIN] |  |  | 50 | > 80 | 65.9 | 100 | 83.7 | > 80 | 31.5 | > 80 |
| CC(C)(O)CC[C@@H](O)[C@](C)(O)[C@H]1CC[C@@]2(O)C3=CC(=O)[C@]4(O)C[C@@H](O)[C@@H](O)C[C@]4(C)[C@H]3CC[C@]12C [POLYPODINE B] |  |  | 70 | > 80 |  |  |  | > 80 |  | > 80 |
| C/C=C(/C)C(=O)O[C@@H](C[C@@]1(C)[C@H](C)C[C@H](OC(C)=O)[C@]2(COC(C)=O)[C@@H]1[C@H](OC(=O)/C(C)=C\C)CC[C@]21CO1)C1=CC(=O)OC1 |  |  | 70 | > 80 | 47.2 | 100 | 71.5 | > 80 | 18.4 | > 80 |
| C/C=C(/C)C(=O)O[C@@H]1CC[C@]2(CO2)[C@]2(COC(C)=O)[C@@H](OC(C)=O)C[C@@H](C)[C@](C)(C[C@H](OC(C)=O)C3=CC(=O)OC3)[C@@H]12 |  |  | 60 | > 80 | 42.6 | 100 | 73.5 | > 80 | 0 | > 80 |
| C[C@@H]1C(=O)O[C@H](C)[C@H]1CC(=O)[C@](C)(O)[C@H]1CC[C@@]2(O)C3=CC(=O)[C@@H]4C[C@@H](O)[C@@H](O)C[C@]4(C)[C@H]3CC[C@]12C |  |  | 60 | > 80 | 61.9 | 100 | 84.5 | > 80 | 20.9 | > 80 |
| COc1cc(C(=O)O)ccc1O [VANILLIC ACID] |  |  | 60 | > 80 | 46.2 | 90.2 | 73.9 | > 80 | 0 | > 80 |
| CCC1=C(C)C(=O)O[C@@H]([C@](C)(O)[C@H]2CC[C@@]3(O)C4=CC(=O)[C@@H]5C[C@@H](O)[C@@H](O)C[C@]5(C)[C@H]4CC[C@]23C)C1 |  |  | 60 | > 80 | 58.2 | 100 | 81 | > 80 | 17.5 | > 80 |
| CC(C)(O)CC[C@@H](O)[C@@](C)(O)[C@H]1CC[C@@]2(O)C3=CC(=O)[C@@H]4C[C@@H](O)[C@@H](O)C[C@]4(C)[C@H]3CC[C@]12C |  |  | 70 | > 80 | 73.7 | 100 | 90.1 | > 80 | 0 | > 80 |
| C=C(CO)C(CC)C[C@@H](O)[C@@](C)(O)[C@H]1CC[C@@]2(O)C3=CC(=O)[C@@H]4C[C@@H](O)[C@@H](O)C[C@]4(C)[C@H]3CC[C@]12C (some centres undefined) |  |  | 70 | > 80 | 49.1 | 95.8 | 72.6 | > 80 | 4.6 | > 80 |
| C[C@@H]1C(=O)O[C@H](C)[C@H]1C[C@@H](O)[C@](C)(O)[C@H]1CC[C@@]2(O)C3=CC(=O)[C@]4(O)C[C@@H](O)[C@@H](O)C[C@]4(C)[C@H]3CC[C@]12C |  |  | 70 | > 80 | 51.9 | 100 | 80.2 | > 80 | 0 | > 80 |
| CC(C)(O)CC[C@@H](O)[C@@](C)(O)[C@H]1CC[C@@]2(O)C3=CC(=O)[C@]4(O)C[C@@H](O)[C@@H](O)C[C@]4(C)[C@H]3CC[C@]12C |  |  |  |  | 23.4 | 100 | 65.9 |  | 0 |  |
